Bioassay records deposited in PubChem by The Scripps Research Institute Molecular Screening Center.
Sampled rows, rich in hits. Any-hit rate of the full collection: about 4.6%.
OX1R antag-1 – antagonists of human orexin 1 receptor (OX1R). AID 485270, 2010. OX1R-expressing cells, FRET antagonist read-out. 330,000 tested, 1.8% active. Orexin/Hypocretin receptor type 1 (Homo sapiens), O43613. inhibition, % at 6.6 µM; in the data active means inhibition mostly above about 38%, no sharp cut-off; inactive means mostly below about 40%
Target sequence (O43613 whole entry, looked up): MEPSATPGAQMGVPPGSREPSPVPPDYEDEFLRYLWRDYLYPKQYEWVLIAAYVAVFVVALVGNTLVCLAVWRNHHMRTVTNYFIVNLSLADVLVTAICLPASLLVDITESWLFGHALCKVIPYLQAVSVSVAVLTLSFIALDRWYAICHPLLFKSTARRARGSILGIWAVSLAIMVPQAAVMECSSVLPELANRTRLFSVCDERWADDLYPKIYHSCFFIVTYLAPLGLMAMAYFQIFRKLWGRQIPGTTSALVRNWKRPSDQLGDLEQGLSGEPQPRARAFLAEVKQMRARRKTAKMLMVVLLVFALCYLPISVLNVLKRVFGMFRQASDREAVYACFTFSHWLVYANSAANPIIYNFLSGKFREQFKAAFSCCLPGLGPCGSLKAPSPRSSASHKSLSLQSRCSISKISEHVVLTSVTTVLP
OX1R antag-2 – OX1R (HCRTR1) antagonists, primary screen, fluorescence, CHO/OX1R cells, Fluo-8 calcium, orexin A | Fluo-8 calcium fluorescence | inhibition, % at 5 µM | 330,000 tested, 0.43% active | AID 434989, 2010;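 active means inhibition above its plate's threshold, mean inhibition of all tested compounds on the plate plus 3 SD, cut at about 37% in these data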
CHO parental Ca – ATP-evoked calcium signal inhibitors, parental CHO, primary screen, counter-screen for OX1R antagonist project, cell-based, fluorescence, Fluo-8 calcium dye. parental CHO-K1, ATP-induced calcium, Fluo-8 fluorescence. AID 463079, 2010. 330,000 tested, 0.63% active. inhibition, % at 5.6 µM;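 active means inhibition above that plate's mean sample inhibition plus 3 SD, cut at about 26% in these data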
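Measured by: calcium-sensitive Fluo-8 fluorescence / Test system: CHO parental line / Controls: ATP-challenged DMSO wells low, unchallenged DMSO wells high / Measure: % inhibition / Compound: single nominal dose of 5.6 µM per compound / Replicates: single well per compound, no replicates / Reagent: ATP as calcium-mobilizing challenge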
TAAR1 antag – human TAAR1 antagonists, primary screen, Fluo-8 calcium fluorescence, CHO RD-HGA16 cells; Trace amine-associated receptor 1 (Homo sapiens), Q96RJ0; antagonist; inhibition, % at 3 µM; 360,000 tested, 1.5% active; AID 624466, 2012;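 active means inhibition above a per-plate cutoff, the mean inhibition of test compounds on that plate plus 3 SD, cut at about 49% in these data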
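Test system – hTAAR1-expressing CHO RD-HGA16 cells, Gα16-coupled · Reagent – β-PEA at EC80 concentration, post-compound challenge · Compound dosing – 3 µM, single point · Timing – 140 s kinetic read after compound, 140 s after agonist · Detection – Fluo-8 intracellular calcium dye fluorescence, real-time kinetic reads · Control set – DMSO and EC80 PEA controls · Repeats – n of 1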
TAAR1 ag – human TAAR1 agonists, primary screen, Fluo-8 calcium fluorescence, CHO RD-HGA16 cells | Trace amine-associated receptor 1 (Homo sapiens), Q96RJ0 | vehicle wells 0%, saturating PEA agonist 100% | activation, % at 3 µM | 360,000 tested, 0.99% active | AID 624467, 2012;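 active means activation above the mean activation of all test compounds in the run plus 3 SD, cut at about 38% in these data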
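System: CHO-derived RD-HGA16 cells with stable Gα16 and human TAAR1 / Times: 17-24 h plating, Fluo-8 75 min 37 °C, 30 min RT / Technique: calcium-sensitive Fluo-8 signal, excitation 470-495, emission 515-575 nm / Measure: % activation relative to PEA EC100 response / Benchmarks: DMSO and PEA EC100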
GPR7 antagonist – GPR7 receptor antagonists, primary screen, cell-based, fluorescence, single concentration; Neuropeptides B/W receptor type 1 (Homo sapiens), P48145; GPR7-expressing cells, fluorescence antagonist assay; inhibition, % at 4.4 µM; 290,000 tested, 1.1% active; AID 1861, 2009; in the data active means inhibition above about 16%, passing the limit was not always enough;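 further: cells stimulated with the agonist NPW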
Target sequence (P48145 whole entry, looked up): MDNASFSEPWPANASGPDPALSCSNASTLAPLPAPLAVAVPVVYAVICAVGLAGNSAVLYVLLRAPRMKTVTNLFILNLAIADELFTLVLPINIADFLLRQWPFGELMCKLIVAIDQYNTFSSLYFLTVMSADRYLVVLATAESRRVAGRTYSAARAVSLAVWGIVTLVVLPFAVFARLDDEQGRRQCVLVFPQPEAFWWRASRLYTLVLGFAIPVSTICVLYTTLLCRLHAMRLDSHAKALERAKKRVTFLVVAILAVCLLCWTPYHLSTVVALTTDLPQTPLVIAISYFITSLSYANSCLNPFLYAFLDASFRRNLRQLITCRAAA
GPR7 antag conf – GPR7 receptor antagonists, confirmation, cell-based, fluorescence, single concentration; AID 1952, 2009; shares compounds with GPR7 antagonist; 2,400 tested, 52% active; inhibition, % at 4.4 µM; GPR7-expressing cells, calcium fluorescence antagonist mode; in the data active means inhibition above about 24%;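 further: stimulated with the GPR7 agonist NPW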
MCHR1 antag – MCHR1 antagonists in cells, counter-screen for GPR7 antagonist project, cell-based, fluorescence, human; AID 2148, 2009; 2,400 tested, 62% active; MCHR1-expressing cells, fluorescence antagonist assay; inhibition, % at 4.4 µM; shares compounds with GPR7 antagonist; in the data active means inhibition above about 22%
OX1R Fluo8 conf – OX1R (HCRTR1) antagonists, confirmation, fluorescence, CHO/OX1R cells, Fluo-8 calcium, orexin A | shares compounds with OX1R antag-2 | orexin A calcium Fluo-8 fluorescence | inhibition, % at 5 µM | 1,100 tested, 38% active; in the data active means inhibition above about 29%
CHO Ca counter – ATP-evoked calcium inhibition in parental CHO, counter-screen for OX1R antagonist project, cell-based, fluorescence, CHO-K1, triplicate | 1,100 tested, 9.3% active | ATP-induced calcium, Fluo-8 fluorescence | inhibition, % at 5.6 µM | shares compounds with OX1R antag-2;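 active means inhibition above a per-plate limit, the mean inhibition of that plate's test compounds plus 3 SD, cut at about 25% in these data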
Of the large screens only hits and unclear results are named; the others gave an inactive call (follow-up assays come after a bar, where shown).

COc1cc(CNCCc2c[nH]c3ccccc23)cc(OC)c1OC	none (no result: OX1R antag-1, OX1R antag-2, CHO parental Ca, GPR7 antagonist)
CN(C)c1ccc(-[n+]2c(-c3ccccc3)cc(-c3ccccc3)cc2-c2ccccc2)cc1	GPR7 antagonist 59 (no result: OX1R antag-1, OX1R antag-2, CHO parental Ca) | GPR7 antag conf 79 | MCHR1 antag 78
COC(=O)C1=C(c2ccc(OC)c(OC)c2)C[C@@H]2CC[C@H]1N2C(=O)NCCCOC(C)C	none (no result: GPR7 antagonist)
c1ccc(-c2cc(-c3ccccc3)[n+](-c3ccccc3)c(-c3ccccc3)c2)cc1	OX1R antag-2 84, CHO parental Ca 84, TAAR1 antag 72, GPR7 antagonist 97 | GPR7 antag conf 93 | MCHR1 antag 87
Cc1nc2ccccc2c(=O)n1-c1ccncc1	none
CCOc1ccc(Cl)cc1CNCCc1ccccc1F	GPR7 antagonist 33 | GPR7 antag conf 49 | MCHR1 antag 37
Cn1c(O)c(/C=C/C=Nc2ccccc2)c(=O)n(C)c1=S	TAAR1 ag 41 | OX1R Fluo8 conf 33 | CHO Ca counter 36
C=C(C)CSc1nnc([C@@H](N)Cc2ccccc2)o1	none
Cc1cc(C)c(C(=O)N2CCC3(CC2)OCCO3)c(C)c1	none
O=[N+]([O-])c1ccc(NCc2ccc(Cl)cc2)c2ccncc12	none
O=C(C[N+]12CCC(CC1)C(CO)C2)c1ccc([N+](=O)[O-])cc1 (stereo not drawn)	OX1R antag-1 59
OCCN1C2CCC1CC(O)(c1ccc(F)cc1)C2 (stereo not drawn)	none
Cc1c(C=O)c2ccccc2n1Cc1cccc(F)c1	none
O=C(Nc1ccc(Cl)cc1)OC1CN2CCC1CC2 (stereo not drawn)	none
Cc1nc2ccccc2c(=O)n1-c1cc([N+](=O)[O-])cc([N+](=O)[O-])c1	OX1R antag-1 74
Cc1occc1C(=O)N1CCC2(CC1)OCCO2	GPR7 antagonist 33 | GPR7 antag conf inactive | MCHR1 antag inactive
O=[N+]([O-])c1ccc(N2CCCCCC2)c2nonc12	OX1R antag-1 103, OX1R antag-2 102, CHO parental Ca 93, TAAR1 antag 66, TAAR1 ag 162, GPR7 antagonist 41 | GPR7 antag conf 51 | MCHR1 antag 61
CC(C)CCNC(=O)c1cc(C(=O)c2cc(Br)ccc2O)cn(CCC(C)C)c1=O	none
CCc1ccccc1NC(=O)N1C[C@H]2C[C@@H](C1)c1cccc(=O)n1C2	none
O=C(C[N+]12CCC(CC1)C(OC(=O)c1ccccc1)C2)c1ccc([N+](=O)[O-])cc1 (stereo not drawn)	OX1R antag-1 70
O=C(Nc1cccc(Cl)c1)OC1CN2CCC1CC2 (stereo not drawn)	CHO parental Ca 46, GPR7 antagonist 22 | GPR7 antag conf 53 | MCHR1 antag 58
O=C(c1cc(Br)ccc1Cl)N1CCC2(CC1)OCCO2	OX1R antag-2 45 | OX1R Fluo8 conf inactive | CHO Ca counter inactive
COc1cc2c(cc1OC)-c1c(OC)c(OC)cc3c1[C@H](C2)[N+](C)(C)CC3	none
COC(=O)C1=C(c2ccccc2OCc2ccccc2)C[C@@H]2CC[C@H]1N2C(=O)NCc1cccc(C(F)(F)F)c1	OX1R antag-2 61 (no result: GPR7 antagonist) | OX1R Fluo8 conf inactive | CHO Ca counter inactive
CCCCCSc1cc(O)c(C(CNC)C(C)C)cc1OC (stereo not drawn)	GPR7 antagonist 29 | GPR7 antag conf 42 | MCHR1 antag 37
c1ccc(N2[C@@H]3CC[C@H]2c2ccncc2C3)cc1	none (no result: OX1R antag-1, OX1R antag-2, CHO parental Ca, GPR7 antagonist)
OC12CCCCC1C(c1ccccc1)NCC2 (stereo not drawn)	GPR7 antagonist 23 | GPR7 antag conf inactive | MCHR1 antag inactive
COC(=O)C1=C(c2c(C)noc2C)C[C@@H]2CC[C@H]1N2C(=O)NC1CC1	none (no result: GPR7 antagonist)
O=C(NCCCn1ccnc1)C(Cl)(Cl)Cl	none
CCOC(=O)c1ccc(-[n+]2c(-c3ccccc3)cc(-c3ccccc3)cc2-c2ccccc2)cc1	none (no result: TAAR1 antag, TAAR1 ag, GPR7 antagonist)
O=C(Cc1cccs1)N1Cc2ccccc2-n2nncc2C1	none (no result: OX1R antag-1, OX1R antag-2, CHO parental Ca, GPR7 antagonist)
OC(CNC1CCCCCCC1)c1ccccc1 (stereo not drawn)	GPR7 antagonist 22 (no result: TAAR1 antag, TAAR1 ag) | GPR7 antag conf inactive | MCHR1 antag inactive
OC1(c2ccc(F)cc2)CC2CCC(C1)N2Cc1nnnn1C1CCCCC1 (stereo not drawn)	GPR7 antagonist 33 | GPR7 antag conf 26 | MCHR1 antag inactive
COc1ccc(CN2CCN(C(=O)COc3cccc(C)c3)CC2)c(OC)c1	none (no result: OX1R antag-1, OX1R antag-2, CHO parental Ca)
CCCCn1c(=O)c(C(=O)Nc2ccccc2F)c(O)c2ccccc21	GPR7 antagonist 96 | GPR7 antag conf inactive | MCHR1 antag inactive
COc1cc(CNCCc2c[nH]c3ccccc23)cc(OC)c1	GPR7 antagonist 38 | GPR7 antag conf inactive | MCHR1 antag 31
CCOC(=O)C1=CC(=C2C(=O)N(CC)C(=S)N(CC)C2=O)c2ccccc2O1	none
COc1ccc(CNCCc2ccc(Cl)cc2Cl)cc1	none
O=c1[nH]c(=S)n(-c2ccccc2)c(O)c1C=NCCN1CCNCC1	none (no result: OX1R antag-1, OX1R antag-2, CHO parental Ca)
COC(=O)C1=C(c2ccc(S(C)(=O)=O)cc2)C[C@@H]2CC[C@H]1N2C(=O)NC1CCCCC1	none (no result: GPR7 antagonist)
COc1ccccc1CN1CCN(C(=O)COc2cccc(C)c2)CC1	GPR7 antagonist 15
